{"data": "Measured values gathered from unrelated publications", "organism": "Plasmodium falciparum", "effect on": "parasite growth", "note": "Protocols differ between the studies behind these lines."}
{"SMILES": "CCn1cc(-c2nc(C)no2)c(=O)c2cc(F)c(N3CCCC(C)C3)cc21 (centres unmarked)", "strain": "3D7", "time": "72 h", "setting": "blood stage", "EC50 [nM]": 114}
{"SMILES": "COc1cc(OC)c(CCNC(=O)c2cn3cc(-c4cc(OCC(=O)O)ccc4OC)nc3s2)c(OC)c1", "strain": "3D7", "time": "72 h", "setting": "blood stage", "EC50 [nM]": 2230}
{"SMILES": "CCCNCC(O)COc1ccccc1C(=O)CCc1ccccc1 (centres unmarked)", "technique": "SYBR Green", "strain": "K1", "setting": "drug-resistant strain, blood stage", "EC50 [nM]": 920}
{"SMILES": "CN1CCC(c2cc(-c3ccncc3)c(-c3ccc(F)cc3)[nH]2)CC1", "technique": "SYBR Green", "cells": "A10", "strain": "3D7", "time": "72 h", "setting": "blood stage", "EC50 [nM]": 90}
{"SMILES": "CCn1cc(-c2nc(C)no2)c(=O)c2cc(F)c(N3CCC(Cc4ccccc4)CC3)cc21", "strain": "3D7", "setting": "blood stage", "EC50 [nM]": 32.1}
{"SMILES": "O=C(Nc1ccc(CNc2ncnc3ccccc23)cc1)c1ccc(Cl)c(F)c1", "strain": "3D7", "time": "72 h", "setting": "blood stage", "EC50 [nM]": 1510}
{"SMILES": "CCn1cc(-c2cccnc2)c(=O)c2cc(F)c(N3CCC(C)CC3)cc21", "strain": "3D7", "time": "72 h", "setting": "blood stage", "EC50 [nM]": "> 10000"}
{"SMILES": "COc1ccc(NC(=O)N2CCCCN3[C@H](CN(C)C)[C@H](c4ccc(C#Cc5ccccc5)cc4)[C@@H]3C2)cc1", "strain": "DD2", "setting": "blood stage", "EC50 [nM]": 13}
{"SMILES": "COc1ccc(Nc2ccnc3cc(-c4cnc(N5CCN(C)CC5)nc4)ccc23)cc1Cl", "strain": "D6", "setting": "drug-resistant strain, blood stage", "EC50 [nM]": 35}
{"SMILES": "CNS(=O)(=O)c1ccccc1Nc1nc(Nc2cc(OC)c(OC)cc2C)ncc1Br", "strain": "3D7", "time": "72 h", "setting": "blood stage", "EC50 [nM]": 153}
{"SMILES": "CN1CCN(c2ncc(-c3ccc4c(Nc5ccc(OCc6cccc(F)c6)c(Cl)c5)ccnc4c3)cn2)CC1", "strain": "D6", "setting": "drug-resistant strain, blood stage", "EC50 [nM]": 26}
{"SMILES": "CCn1cc(-c2nc(C)no2)c(=O)c2cc(F)c(N3CCC(C(C)C)CC3)cc21", "strain": "3D7", "time": "72 h", "setting": "blood stage", "EC50 [nM]": 41}
{"SMILES": "COc1ncc(Nc2ccnc3cc(-c4ccc(S(=O)(=O)N5CCN(C)CC5)cc4)ccc23)cn1", "strain": "D6", "setting": "drug-resistant strain, blood stage", "EC50 [nM]": 50}
{"SMILES": "CCn1cc(C(N)=O)c(=O)c2cc(F)c(N3CCC(C)CC3)cc21", "strain": "3D7", "time": "72 h", "setting": "blood stage", "EC50 [nM]": 390}
{"SMILES": "Cc1nnc(Nc2ccnc3cc(-c4ccc(S(=O)(=O)N5CCN(C)CC5)cc4)ccc23)nc1C", "strain": "D6", "setting": "drug-resistant strain, blood stage", "EC50 [nM]": 160}
{"SMILES": "C[C@H]1[C@@H](O)O[C@@H]2O[C@@]3(C)CC[C@H]4[C@H](C)CC[C@@H]1[C@@]24OO3", "strain": "NF54", "time": "48 h", "setting": "gametocyte", "EC50 [nM]": 11.5}
{"SMILES": "CN1CCN(S(=O)(=O)c2ccc(-c3ccc4c(Nc5cccc(Cl)c5)ccnc4c3)cc2)CC1", "strain": "D6", "setting": "drug-resistant strain, blood stage", "EC50 [nM]": 200}
{"SMILES": "CNS(=O)(=O)c1ccccc1Nc1nc(Nc2ccc(N3CCOCC3)cc2OC)ncc1Br", "strain": "3D7", "time": "72 h", "setting": "blood stage", "EC50 [nM]": 282}
{"SMILES": "COc1ccc(Nc2ccnc3cc(Nc4ccnc(N5CCN(C)CC5)n4)ccc23)cc1Cl", "strain": "D6", "setting": "drug-resistant strain, blood stage", "EC50 [nM]": 78}
{"SMILES": "CCn1cc(-c2nc(C)no2)c(=O)c2cc(F)c(N3CCCCCC3)cc21", "strain": "3D7", "time": "72 h", "setting": "blood stage", "EC50 [nM]": 35}
